The results in this text go back to ChEMBL document CHEMBL1130152, “7-spirobenzocyclohexyl derivatives of naltrexone, oxymorphone, and hydromorphone as selective opioid receptor ligands” (J Med Chem, 1997).

A value given as a limit tells only on which side of the number the result lay.

Assay [1] is filed under the species Cavia porcellus. As to the kind of experiment: Agonist activity expressed as percent inhibition of contraction of electrically stimulated guinea pig ileal longitudinal muscle at a concentration of 1 uM. In kind it is functional, Muscle tissue. A digest of the protocol:
(§1)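 Electrically stimulated GPI longitudinal muscle or MVD preparations. Ligands that were not full agonists were tested at 1 µM. Inhibition of contraction was expressed as a percentage of the maximal response. Three or more replicate determinations were run per compound.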

Assay [2] has as its target Kappa-type opioid receptor (Mus musculus, UniProt P33534). As to the kind of experiment: Inhibition of [3H]U-69593 binding to Opioid receptor kappa 1 from mouse brain membranes. The procedure, abridged:
(§2)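 Competition binding of test ligands against tritiated radioligands on mouse brain membranes; the μ site used [3H]DAMGO. IC50 was converted to Ki by the Cheng-Prusoff equation using radioligand concentration and KD. Values are arithmetic means of at least 3 determinations, ±SEM.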

Another assay concerns the target Mu-type opioid receptor (Mus musculus, UniProt P42866). As to the kind of experiment: Inhibition of [3H]DAMGO binding to Opioid receptor mu 1 from mouse brain membranes. A digest of the protocol:
as §2

The species entered for assay [3] is Mus musculus. Nature of the assay: Agonist activity expressed as percent inhibition of contraction of electrically stimulated mouse vas deferens at a concentration of 1 uM. In kind it is functional. A digest of the protocol:
as §1

The target of assay [4] is Delta-type opioid receptor (Mus musculus, UniProt P32300). As to the kind of experiment: Inhibition of [3H]-NTI binding to Opioid receptor delta 1 from mouse brain membranes. A digest of the protocol:
as §2

Assay [5] is filed under the species Cavia porcellus. As to the kind of experiment: Agonist activity expressed as inhibitory concentration against contraction of electrically stimulated guinea pig ileum. In kind it is functional. The procedure, abridged:
(§3)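 Electrically stimulated smooth muscle: longitudinal muscle of guinea pig ileum (GPI) and mouse vas deferens (MVD). Inhibition of contraction was measured for ligands acting as full agonists, and potency was given as IC50 (nM). Three or more replicate determinations were run per compound.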

The species entered for assay [6] is Mus musculus. Nature of the assay: Agonist activity expressed as inhibitory concentration against contraction of electrically stimulated mouse vas deferens. In kind it is functional. A digest of the protocol: as §3

Delta-type opioid receptor, sequence (P32300 whole entry): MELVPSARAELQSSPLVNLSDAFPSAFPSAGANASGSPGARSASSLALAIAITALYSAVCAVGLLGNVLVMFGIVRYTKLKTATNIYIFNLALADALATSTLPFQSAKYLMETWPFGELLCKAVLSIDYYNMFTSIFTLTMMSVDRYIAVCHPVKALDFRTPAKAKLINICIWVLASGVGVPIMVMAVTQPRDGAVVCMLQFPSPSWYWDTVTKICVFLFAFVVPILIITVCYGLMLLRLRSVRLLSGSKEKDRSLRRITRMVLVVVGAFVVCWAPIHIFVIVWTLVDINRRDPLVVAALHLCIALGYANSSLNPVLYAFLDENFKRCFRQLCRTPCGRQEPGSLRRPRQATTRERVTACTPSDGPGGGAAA
Kappa-type opioid receptor, sequence (P33534 whole entry): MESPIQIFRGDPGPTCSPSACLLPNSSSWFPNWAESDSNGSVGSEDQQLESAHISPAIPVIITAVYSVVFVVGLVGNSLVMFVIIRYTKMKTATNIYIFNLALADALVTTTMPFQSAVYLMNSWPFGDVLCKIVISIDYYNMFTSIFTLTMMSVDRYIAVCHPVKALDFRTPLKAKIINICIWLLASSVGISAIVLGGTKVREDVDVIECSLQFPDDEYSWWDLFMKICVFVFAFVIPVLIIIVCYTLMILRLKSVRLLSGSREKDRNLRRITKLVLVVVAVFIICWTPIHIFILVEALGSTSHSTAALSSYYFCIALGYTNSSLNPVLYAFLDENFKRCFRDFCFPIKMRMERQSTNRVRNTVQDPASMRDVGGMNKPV
Mu-type opioid receptor, sequence (P42866 whole entry): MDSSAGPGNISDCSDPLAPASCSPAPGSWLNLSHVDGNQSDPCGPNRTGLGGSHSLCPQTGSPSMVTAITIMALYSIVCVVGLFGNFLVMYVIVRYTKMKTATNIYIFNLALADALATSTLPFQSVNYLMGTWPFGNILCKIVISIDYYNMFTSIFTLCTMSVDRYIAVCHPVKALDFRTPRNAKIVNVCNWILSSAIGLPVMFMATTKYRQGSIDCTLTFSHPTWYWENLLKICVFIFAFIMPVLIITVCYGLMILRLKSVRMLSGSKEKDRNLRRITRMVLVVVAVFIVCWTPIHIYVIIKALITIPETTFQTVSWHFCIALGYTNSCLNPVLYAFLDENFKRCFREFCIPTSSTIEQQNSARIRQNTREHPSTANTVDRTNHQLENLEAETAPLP

Turning to `O=C1[C@@H]2Oc3c(O)ccc4c3C23CCN(CC2CC2)C(C4)[C@]3(O)C[C@]12CCc1ccccc1C2` (stereo not given in full), the Max response in the assay filed under Cavia porcellus [1] stood at 2%; in the assay listed under Mus musculus [3], 4%. The Ki in assay [2] was greater than 1000 nM; on Mu-type opioid receptor, 0.38 nM; in assay [4] it was 0.0019 nM.

With `CN1CCC23c4c5ccc(O)c4O[C@H]2C(=O)[C@@]2(CCc4ccccc4C2)C[C@H]3C1C5` (stereo not given in full), the Ki in assay [2] amounted to 88 nM; at Mu-type opioid receptor, 2.8 nM; in assay [4], 8.3 nM. Also, in the assay listed under Cavia porcellus [5], the IC50 turned out to be 130 nM. The compound further registered a Max response in the assay filed under Mus musculus [3] of 42%.

Take `CN1CCC23c4c5ccc(O)c4O[C@H]2C(=O)[C@@]2(CCc4ccccc4C2)C[C@@]3(O)C1C5` (stereo not given in full): the Ki in assay [2] is greater than 1000 nM; at Mu-type opioid receptor, 18 nM; in assay [4] it was 4.6 nM. Besides, the IC50 in the assay listed under Mus musculus [6] was found to be 24 nM; in the assay filed under Cavia porcellus [5] it was 183 nM.

With `O=C1[C@@H]2Oc3c(O)ccc4c3C23CCN(CC2CC2)C(C4)[C@]3(O)C[C@@]12CCc1ccccc1C2` (stereo not given in full), the Max response is on record as 16% in the assay listed under Cavia porcellus [1] and 3% in the assay filed under Mus musculus [3]. Further, the inhibition constant Ki in assay [2] came to 147 nM; at Mu-type opioid receptor it was 0.72 nM; in assay [4], 0.0041 nM.

As to `CN1CCC23c4c5ccc(O)c4O[C@H]2C(=O)[C@]2(CCc4ccccc4C2)C[C@H]3C1C5` (stereo not given in full), the Ki in assay [2] is greater than 1000 nM; on Mu-type opioid receptor it was 119 nM; in assay [4] it was 182 nM. Further, the IC50 in the assay listed under Cavia porcellus [5] came out at 107 nM. The Max response in the assay listed under Mus musculus [3] was determined as 17%.

Regarding `CN1CCC23c4c5ccc(O)c4O[C@H]2C(=O)[C@]2(CCc4ccccc4C2)C[C@@]3(O)C1C5` (stereo not given in full), the Ki is greater than 3000 nM in assay [2], 28 nM at Mu-type opioid receptor and 9.3 nM in assay [4]. Further, the concentration for half-maximal inhibition (IC50) in the assay filed under Mus musculus [6] amounted to 28 nM; in the assay filed under Cavia porcellus [5] it was 629 nM.

Turning to `O=C1[C@@H]2Oc3c(O)ccc4c3[C@@]23CCN(CC2CC2)[C@H](C4)[C@]3(O)CC12Cc1ccccc1C2`, the Max response came out at 16% in the assay filed under Cavia porcellus [1] and 8% in the assay listed under Mus musculus [3]. Further, the inhibition constant Ki in assay [2] was greater than 3000 nM; at Mu-type opioid receptor it was 1.5 nM; in assay [4] it was 0.25 nM.

Compound `CN1CC[C@]23c4c5ccc(O)c4O[C@H]2C(=O)C2(Cc4ccccc4C2)C[C@@]3(O)[C@H]1C5` [SPIROINDANYLOXYMORPHONE] had a Max response in the assay listed under Cavia porcellus [1] of 55%. Also, the Ki in assay [2] is greater than 3000 nM; on Mu-type opioid receptor, 14 nM; in assay [4], 2.8 nM. In the assay listed under Mus musculus [6], the 50% inhibitory concentration (IC50) came to 22 nM.
